Test results taken from ChEMBL document CHEMBL4715745, “Synthesis and biological evaluation of novel FK228 analogues as potential isoform selective HDAC inhibitors” (Eur J Med Chem, 2016).
Blank lines part the entries; values can stand above or below the molecule they belong to.

Legend:
[1] = target: T1, Protein deacetylase HDAC6 (Mus musculus, UniProt Q9Z2V5); assay: Inhibition of mouse HDAC6 expressed in 293T cells using Ac-KGLGK(Ac)-MCA as substrate incubated for 30 mins in presence of 0.1 mM DTT by fluorescence plate reader assay; parameters: species or system HEK293T
T1 sequence (Q9Z2V5 whole entry): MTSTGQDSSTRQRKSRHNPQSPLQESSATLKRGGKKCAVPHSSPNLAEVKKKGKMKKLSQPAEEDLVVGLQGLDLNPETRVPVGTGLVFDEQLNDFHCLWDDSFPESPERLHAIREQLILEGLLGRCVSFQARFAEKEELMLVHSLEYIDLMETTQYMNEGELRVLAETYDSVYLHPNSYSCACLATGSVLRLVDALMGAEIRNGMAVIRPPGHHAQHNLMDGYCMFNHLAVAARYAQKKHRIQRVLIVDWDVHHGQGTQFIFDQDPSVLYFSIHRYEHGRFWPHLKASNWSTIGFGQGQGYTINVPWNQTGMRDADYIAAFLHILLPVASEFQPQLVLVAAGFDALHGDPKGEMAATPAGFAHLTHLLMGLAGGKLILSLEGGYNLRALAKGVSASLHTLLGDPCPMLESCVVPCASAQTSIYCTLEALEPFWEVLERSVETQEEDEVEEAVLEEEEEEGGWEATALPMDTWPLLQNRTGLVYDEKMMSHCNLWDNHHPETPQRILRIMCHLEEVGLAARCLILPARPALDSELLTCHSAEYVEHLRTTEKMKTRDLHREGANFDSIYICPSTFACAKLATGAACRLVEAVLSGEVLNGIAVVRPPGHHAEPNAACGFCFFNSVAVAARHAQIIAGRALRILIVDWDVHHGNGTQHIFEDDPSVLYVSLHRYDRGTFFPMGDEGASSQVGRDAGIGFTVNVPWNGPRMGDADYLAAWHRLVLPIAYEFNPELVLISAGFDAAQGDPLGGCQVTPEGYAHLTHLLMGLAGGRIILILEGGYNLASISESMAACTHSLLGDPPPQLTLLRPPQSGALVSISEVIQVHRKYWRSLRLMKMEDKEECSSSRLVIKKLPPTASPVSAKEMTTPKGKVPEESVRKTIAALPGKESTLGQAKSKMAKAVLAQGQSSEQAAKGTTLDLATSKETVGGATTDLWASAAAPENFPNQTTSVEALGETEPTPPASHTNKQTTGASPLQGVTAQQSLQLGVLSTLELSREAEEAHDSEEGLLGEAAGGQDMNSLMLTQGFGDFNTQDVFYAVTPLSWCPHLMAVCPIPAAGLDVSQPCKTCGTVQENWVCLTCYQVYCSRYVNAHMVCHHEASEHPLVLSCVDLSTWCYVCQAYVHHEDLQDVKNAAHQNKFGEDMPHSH
How it was run: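 HDAC enzyme assay run in the presence of 0.1 mM dithiothreitol (DTT); IC₅₀ determined.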

OVCAR-4 = assay: Growth inhibition of human OVCAR-4 cells measured after 48 hrs by sulforhodamine B assay; type: functional
How it was run: (§1)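 Panel of 39 human cancer cell lines tested at the Japanese Foundation for Cancer Research. Five concentrations per compound, spanning 10⁻¹¹–10⁻⁷ M, 10⁻¹⁰–10⁻⁶ M or 10⁻⁸–10⁻⁴ M, were used to build dose-response curves. GI₅₀ is the concentration giving 50% growth inhibition relative to control.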

MKN-74 = assay: Growth inhibition of human MKN-74 cells measured after 48 hrs by sulforhodamine B assay; type: functional; how it was run: as §1
KM12 = assay: Growth inhibition of human KM12 cells measured after 48 hrs by sulforhodamine B assay; type: functional; how it was run: as §1
[2] = Growth inhibition of human HBC5 cells measured after 48 hrs by sulforhodamine B assay; type: functional; how it was run: as §1
[3] = Selectivity index, ratio of IC50 for mouse HDAC6 expressed in 293T cells to IC50 for human HDAC1 expressed in 293T cells using Ac-KGLGK(Ac)-MCA as substrate incubated for 30 mins in presence of 0.1 mM DTT by fluorescence plate reader assay; conditions: 0.5 h
How it was run: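 Ratio of HDAC6 IC₅₀ to HDAC1 IC₅₀, taken as selectivity for class I HDAC1 over class II HDAC6. Both enzyme assays were run in the presence of 0.1 mM DTT.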

NCI-H23 = assay: Growth inhibition of human NCI-H23 cells measured after 48 hrs by sulforhodamine B assay; type: functional; how it was run: as §1
HT-29 = assay: Growth inhibition of human HT-29 cells measured after 48 hrs by sulforhodamine B assay; type: functional; how it was run: as §1
MKN-28 = assay: Growth inhibition of human MKN-28 cells measured after 48 hrs by sulforhodamine B assay; type: functional; how it was run: as §1
HCT-116 = assay: Growth inhibition of human HCT-116 cells measured after 48 hrs by sulforhodamine B assay; type: functional; how it was run: as §1
MKN-1 = assay: Growth inhibition of human MKN-1 cells measured after 48 hrs by sulforhodamine B assay; type: functional; how it was run: as §1
DMS-114 = assay: Growth inhibition of human DMS-114 cells measured after 48 hrs by sulforhodamine B assay; type: functional; how it was run: as §1
SNB-75 = assay: Growth inhibition of human SNB-75 cells measured after 48 hrs by sulforhodamine B assay; type: functional; how it was run: as §1
OVCAR-8 = assay: Growth inhibition of human OVCAR-8 cells measured after 48 hrs by sulforhodamine B assay; type: functional; how it was run: as §1
A549 = assay: Growth inhibition of human A549 cells measured after 48 hrs by sulforhodamine B assay; type: functional; how it was run: as §1
DU-145 = assay: Growth inhibition of human DU-145 cells measured after 48 hrs by sulforhodamine B assay; type: functional; how it was run: as §1
LOX IMVI = assay: Growth inhibition of human LOX IMVI cells measured after 48 hrs by sulforhodamine B assay; type: functional; how it was run: as §1
[4] = Growth inhibition of human HBC4 cells measured after 48 hrs by sulforhodamine B assay; type: functional; how it was run: as §1
SF-268 = assay: Growth inhibition of human SF-268 cells measured after 48 hrs by sulforhodamine B assay; type: functional; how it was run: as §1
NCI-H226 = assay: Growth inhibition of human NCI-H226 cells measured after 48 hrs by sulforhodamine B assay; type: functional; how it was run: as §1
SK-OV-3 = assay: Growth inhibition of human SK-OV-3 cells measured after 48 hrs by sulforhodamine B assay; type: functional; how it was run: as §1
[5] = Growth inhibition of human BSY1 cells measured after 48 hrs by sulforhodamine B assay; type: functional; conditions: BSY-1; how it was run: as §1
ACHN = assay: Growth inhibition of human ACHN cells measured after 48 hrs by sulforhodamine B assay; type: functional; how it was run: as §1
NCI-H522 = assay: Growth inhibition of human NCI-H522 cells measured after 48 hrs by sulforhodamine B assay; type: functional; how it was run: as §1
SF-295 = assay: Growth inhibition of human SF-295 cells measured after 48 hrs by sulforhodamine B assay; type: functional; how it was run: as §1
SF-539 = assay: Growth inhibition of human SF-539 cells measured after 48 hrs by sulforhodamine B assay; type: functional; how it was run: as §1
St-4 = assay: Growth inhibition of human St-4 cells measured after 48 hrs by sulforhodamine B assay; type: functional; how it was run: as §1
OVCAR-5 = assay: Growth inhibition of human OVCAR-5 cells measured after 48 hrs by sulforhodamine B assay; type: functional; how it was run: as §1
OVCAR-3 = assay: Growth inhibition of human OVCAR-3 cells measured after 48 hrs by sulforhodamine B assay; type: functional; how it was run: as §1
HCT-15 = assay: Growth inhibition of human HCT-15 cells measured after 48 hrs by sulforhodamine B assay; type: functional; how it was run: as §1
MDA-MB-231 = assay: Growth inhibition of human MDA-MB-231 cells measured after 48 hrs by sulforhodamine B assay; type: functional; how it was run: as §1
MCF7 = assay: Growth inhibition of human MCF7 cells measured after 48 hrs by sulforhodamine B assay; type: functional; how it was run: as §1
SNB-78 = assay: Growth inhibition of human SNB-78 cells measured after 48 hrs by sulforhodamine B assay; type: functional; how it was run: as §1
MKN-45 = assay: Growth inhibition of human MKN-45 cells measured after 48 hrs by sulforhodamine B assay; type: functional; how it was run: as §1
Histone deacetylase 1 = Histone deacetylase 1 (Homo sapiens, UniProt Q13547); assay: Inhibition of human HDAC1 expressed in 293T cells using Ac-KGLGK(Ac)-MCA as substrate incubated for 30 mins in presence of 0.1 mM DTT by fluorescence plate reader assay; parameters: species or system HEK293T
Chain of Histone deacetylase 1 (Q13547 whole entry): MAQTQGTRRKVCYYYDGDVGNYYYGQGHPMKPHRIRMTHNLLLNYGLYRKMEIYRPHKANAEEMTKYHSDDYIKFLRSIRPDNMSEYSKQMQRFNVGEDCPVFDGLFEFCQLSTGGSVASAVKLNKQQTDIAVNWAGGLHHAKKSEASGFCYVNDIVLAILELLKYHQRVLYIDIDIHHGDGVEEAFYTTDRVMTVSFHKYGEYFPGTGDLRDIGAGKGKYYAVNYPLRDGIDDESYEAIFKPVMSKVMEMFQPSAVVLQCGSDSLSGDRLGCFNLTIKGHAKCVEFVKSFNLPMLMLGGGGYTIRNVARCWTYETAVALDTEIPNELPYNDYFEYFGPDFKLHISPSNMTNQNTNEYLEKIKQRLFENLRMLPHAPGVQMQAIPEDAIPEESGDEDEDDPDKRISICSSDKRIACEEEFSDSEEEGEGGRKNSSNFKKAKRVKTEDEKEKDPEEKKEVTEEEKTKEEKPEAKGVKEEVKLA

HCC 2998 = assay: Growth inhibition of human HCC 2998 cells measured after 48 hrs by sulforhodamine B assay; type: functional; how it was run: as §1
MKN-7 = assay: Growth inhibition of human MKN-7 cells measured after 48 hrs by sulforhodamine B assay; type: functional; how it was run: as §1
NCI-H460 = assay: Growth inhibition of human NCI-H460 cells measured after 48 hrs by sulforhodamine B assay; type: functional; how it was run: as §1
U-251 = assay: Growth inhibition of human U-251 cells measured after 48 hrs by sulforhodamine B assay; type: functional; how it was run: as §1
DMS-273 = assay: Growth inhibition of human DMS-273 cells measured after 48 hrs by sulforhodamine B assay; type: functional; how it was run: as §1
PC-3 = assay: Growth inhibition of human PC-3 cells measured after 48 hrs by sulforhodamine B assay; type: functional; how it was run: as §1
RXF 631 = assay: Growth inhibition of human RXF 631 cells measured after 48 hrs by sulforhodamine B assay; type: functional; how it was run: as §1

IC50 [1]: 54.9 nM
GI50 (OVCAR-4): 27 nM
GI50 (MKN-74): 5.9 nM
GI50 (NCI-H23): 4.4 nM
GI50 (HT-29): 3 nM
GI50 (MKN-28): 78 nM
GI50 (HCT-116): 2.6 nM
GI50 (MKN-1): 2.6 nM
GI50 (OVCAR-8): 4.6 nM
GI50 (A549): 3.4 nM
GI50 (DU-145): 3.6 nM
GI50 (NCI-H226): 4.8 nM
GI50 (SK-OV-3): 2.4 nM
GI50 (ACHN): 24 nM
GI50 (NCI-H522): 0.72 nM
GI50 (OVCAR-5): 6.8 nM
GI50 (OVCAR-3): 17 nM
GI50 (HCT-15): 100 nM
GI50 (MDA-MB-231): 8.7 nM
GI50 (MCF7): 62 nM
GI50 (MKN-45): 64 nM
IC50 (Histone deacetylase 1): 0.54 nM
GI50 (HCC 2998): 3.2 nM
GI50 (MKN-7): 35 nM
GI50 (NCI-H460): 6.2 nM
GI50 (U-251): 22 nM
GI50 (PC-3): 5.7 nM
Compound: CC(C)[C@H]1NC(=O)C[C@H]2/C=C/CCSSC[C@@H](NC1=O)C(=O)N[C@H](Cc1ccccc1)C(=O)NCC(=O)O2
GI50 (KM12): 2.8 nM
GI50 [2]: 84 nM
Ratio IC50 [3]: 102
GI50 (DMS-114): 4.1 nM
GI50 (SNB-75): 8.7 nM
GI50 (LOX IMVI): 2.2 nM
GI50 [4]: 37 nM
GI50 (SF-268): 5 nM
GI50 [5]: 36 nM
GI50 (SF-295): 21 nM
GI50 (SF-539): 3.3 nM
GI50 (St-4): 34 nM
GI50 (SNB-78): 8.6 nM
GI50 (DMS-273): 20 nM
GI50 (RXF 631): 7.9 nM

IC50 [1]: 2260 nM
GI50 (OVCAR-4): 1600 nM
GI50 (MKN-74): 1500 nM
GI50 (NCI-H23): 1200 nM
GI50 (HT-29): 690 nM
GI50 (MKN-28): 1800 nM
GI50 (HCT-116): 340 nM
GI50 (MKN-1): 1100 nM
GI50 (OVCAR-8): 1500 nM
GI50 (A549): 720 nM
GI50 (DU-145): 830 nM
GI50 (NCI-H226): 1600 nM
GI50 (SK-OV-3): 1500 nM
GI50 (ACHN): 9400 nM
GI50 (NCI-H522): 200 nM
GI50 (OVCAR-5): 1200 nM
GI50 (OVCAR-3): 1500 nM
GI50 (HCT-15): 17000 nM
GI50 (MDA-MB-231): 1200 nM
GI50 (MCF7): 1600 nM
GI50 (MKN-45): 2200 nM
IC50 (Histone deacetylase 1): 11.4 nM
GI50 (HCC 2998): 1300 nM
GI50 (MKN-7): 1800 nM
GI50 (NCI-H460): 1100 nM
GI50 (U-251): 330 nM
GI50 (PC-3): 1400 nM
Compound: CC(C)C[C@@H]1NC(=O)[C@H]2CSSCC/C=C/[C@H](CC(=O)N[C@H](C(C)C)C(=O)N2)OC(=O)CNC1=O
GI50 (KM12): 1100 nM
GI50 [2]: 1700 nM
Ratio IC50 [3]: 198
GI50 (DMS-114): 680 nM
GI50 (SNB-75): 1000 nM
GI50 (LOX IMVI): 180 nM
GI50 [4]: 1400 nM
GI50 (SF-268): 820 nM
GI50 [5]: 1500 nM
GI50 (SF-295): 1500 nM
GI50 (SF-539): 1500 nM
GI50 (St-4): 2100 nM
GI50 (SNB-78): 1800 nM
GI50 (DMS-273): 1400 nM
GI50 (RXF 631): 3200 nM
